Measured values published in ChEMBL document CHEMBL1212700, “Small-molecule aggregates inhibit amyloid polymerization” (Nat Chem Biol, 2008).
Calls of active or inactive are those of the source. No cut-off for these calls is given here.

Assays:
[1] = biological target: T1, Eukaryotic peptide chain release factor GTP-binding subunit (Saccharomyces cerevisiae) (UniProt P05453); assay: Inhibition of polyhistidine tagged yeast prion protein Sup35 expressed in Escherichia coli BL21 (DE3) assessed as inhibition of amyloid polymerization at 10 uM by thioflavin T fluorescence assay relative to untreated control
T1 sequence (whole entry): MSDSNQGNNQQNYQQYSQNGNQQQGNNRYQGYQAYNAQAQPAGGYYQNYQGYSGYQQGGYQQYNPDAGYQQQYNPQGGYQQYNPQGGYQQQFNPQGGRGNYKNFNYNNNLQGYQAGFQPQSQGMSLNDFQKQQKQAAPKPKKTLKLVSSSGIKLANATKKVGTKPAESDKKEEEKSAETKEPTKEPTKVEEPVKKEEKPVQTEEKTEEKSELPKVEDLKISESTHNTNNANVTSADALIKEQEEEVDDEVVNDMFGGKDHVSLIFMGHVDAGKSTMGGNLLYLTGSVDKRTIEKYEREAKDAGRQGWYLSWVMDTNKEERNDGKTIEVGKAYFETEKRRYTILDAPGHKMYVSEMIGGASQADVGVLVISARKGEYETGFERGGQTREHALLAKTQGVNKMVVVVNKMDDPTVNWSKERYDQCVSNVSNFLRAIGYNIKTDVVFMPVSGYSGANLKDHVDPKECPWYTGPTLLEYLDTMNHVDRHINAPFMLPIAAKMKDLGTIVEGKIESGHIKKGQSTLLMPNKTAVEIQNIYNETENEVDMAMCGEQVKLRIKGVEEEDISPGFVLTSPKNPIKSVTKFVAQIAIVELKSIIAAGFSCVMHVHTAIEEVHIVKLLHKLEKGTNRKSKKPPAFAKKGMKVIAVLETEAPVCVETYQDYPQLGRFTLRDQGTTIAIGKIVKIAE
Method in brief: (§1)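 Sup35 fibrillization followed by thioflavin T fluorescence in seeded and unseeded polymerization reactions. For BSA lines, BSA added from a 20 mg ml−1 solution to a final 5 mg ml−1. Inhibition is relative to untreated reactions.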

[2] = biological target: T1, Eukaryotic peptide chain release factor GTP-binding subunit (Saccharomyces cerevisiae); assay: Inhibition of polyhistidine tagged yeast prion protein Sup35 expressed in Escherichia coli BL21 (DE3) assessed as inhibition of amyloid polymerization at 10 uM in presence of 5 mg/ml BSA by thioflavin T fluorescence assay relative to untreated control; method in brief: as §1
Mus musculus [3] = organism: Mus musculus; assay: Inhibition of mouse prion protein (89-230) assessed as inhibition of amyloid polymerization at 25 uM by thioflavin T fluorescence assay relative to untreated control
Method in brief: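 Mouse prion protein (recMoPrP) fibrillization monitored by thioflavin T fluorescence; reactions contained 3 M urea.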

Saccharomyces cerevisiae = assay: Toxicity in PSI yeast spheroplast cells infected with yeast prion protein Sup35; format: organism-based
[4] = biological target: T1, Eukaryotic peptide chain release factor GTP-binding subunit (Saccharomyces cerevisiae); conditions: at 50 µM
[5] = biological target: T1, Eukaryotic peptide chain release factor GTP-binding subunit (Saccharomyces cerevisiae); conditions: at 50 µM; remark: listed apart in the source
Mus musculus [6] = organism: Mus musculus; conditions: at 50 µM
[7] = biological target: T1, Eukaryotic peptide chain release factor GTP-binding subunit (Saccharomyces cerevisiae); assay: Inhibition of yeast prion protein Sup35 infection of PSI yeast spheroplast cells at 200 uM
Method in brief: (§2)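 Yeast made infection-competent by enzymatic digestion of the cell wall, then exposed to Sup35 prion with compound; infectivity scored. EC50 derived from a 40–200 μM concentration series.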

[8] = Inhibition of Beta-lactamase at 50 uM by nitrocefin hydrolysis assay
[9] = Inhibition of Beta-lactamase at 50 uM in presence of 0.01% Triton X-100 by nitrocefin hydrolysis assay
[10] = biological target: T1, Eukaryotic peptide chain release factor GTP-binding subunit (Saccharomyces cerevisiae); assay: Inhibition of yeast prion protein Sup35 infection of PSI yeast spheroplast cells at 100 uM; method in brief: as §2
[11] = biological target: T1, Eukaryotic peptide chain release factor GTP-binding subunit (Saccharomyces cerevisiae); assay: Inhibition of polyhistidine tagged yeast prion protein Sup35 expressed in Escherichia coli BL21 (DE3) assessed as inhibition of amyloid polymerization at 100 uM by thioflavin T fluorescence assay relative to untreated control; method in brief: as §1
[12] = biological target: T1, Eukaryotic peptide chain release factor GTP-binding subunit (Saccharomyces cerevisiae); assay: Inhibition of polyhistidine tagged yeast prion protein Sup35 expressed in Escherichia coli BL21 (DE3) assessed as inhibition of amyloid polymerization preincubation of seed fibers and compound for 5 mins at 100 uM by thioflavin T fluorescence assay relative to untreated control
[13] = Inhibition of Beta-lactamase at 30 uM by nitrocefin hydrolysis assay
[14] = Inhibition of Beta-lactamase at 30 uM in presence of 0.01% Triton X-100 by nitrocefin hydrolysis assay
[15] = Inhibition of dynamic light scattering at 25 uM by thioflavin T fluorescence assay relative to untreated control; format: physicochemical
Method in brief: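 Sup35 fibrillization was tracked by dynamic light scattering, which served as a check against spectroscopic interference in the thioflavin T fluorescence read-out. Inhibition was scored against the reaction without compound.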

[16] = biological target: T1, Eukaryotic peptide chain release factor GTP-binding subunit (Saccharomyces cerevisiae); assay: Inhibition of polyhistidine tagged yeast prion protein Sup35 expressed in Escherichia coli BL21 (DE3) assessed as inhibition of amyloid polymerization at 50 uM in presence of 0.5% seed fibres by thioflavin T fluorescence assay relative to untreated control
Method in brief: (§3)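 Seeded Sup35 polymerization read by thioflavin T fluorescence, with seed at 0.5%, 1% or 5% and compound at fixed 50 μM. Preincubation line: 5-min preincubation before polymerization.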

[17] = biological target: T1, Eukaryotic peptide chain release factor GTP-binding subunit (Saccharomyces cerevisiae); assay: Inhibition of polyhistidine tagged yeast prion protein Sup35 expressed in Escherichia coli BL21 (DE3) assessed as inhibition of amyloid polymerization at 50 uM in presence of 1% seed fibres by thioflavin T fluorescence assay relative to untreated control; method in brief: as §3
[18] = biological target: T1, Eukaryotic peptide chain release factor GTP-binding subunit (Saccharomyces cerevisiae); assay: Inhibition of polyhistidine tagged yeast prion protein Sup35 expressed in Escherichia coli BL21 (DE3) assessed as inhibition of amyloid polymerization at 50 uM in presence of 5% seed fibres by thioflavin T fluorescence assay relative to untreated control; method in brief: as §3
[19] = biological target: T1, Eukaryotic peptide chain release factor GTP-binding subunit (Saccharomyces cerevisiae); assay: Inhibition of polyhistidine tagged yeast prion protein Sup35 expressed in Escherichia coli BL21 (DE3) assessed as inhibition of amyloid polymerization at 5 uM by thioflavin T fluorescence assay relative to untreated control; method in brief: as §1
[20] = biological target: T1, Eukaryotic peptide chain release factor GTP-binding subunit (Saccharomyces cerevisiae); assay: Inhibition of polyhistidine tagged yeast prion protein Sup35 expressed in Escherichia coli BL21 (DE3) assessed as inhibition of amyloid polymerization at 5 uM in presence of 5 mg/ml BSA by thioflavin T fluorescence assay relative to untreated control; method in brief: as §1
[21] = Inhibition of Beta-lactamase at 4 uM by nitrocefin hydrolysis assay
[22] = Inhibition of Beta-lactamase at 4 uM in presence of 0.01% Triton X-100 by nitrocefin hydrolysis assay
[23] = biological target: T1, Eukaryotic peptide chain release factor GTP-binding subunit (Saccharomyces cerevisiae); assay: Inhibition of polyhistidine tagged yeast prion protein Sup35 expressed in Escherichia coli BL21 (DE3) assessed as inhibition of amyloid polymerization at 30 uM by thioflavin T fluorescence assay relative to untreated control; method in brief: as §1
[24] = biological target: T1, Eukaryotic peptide chain release factor GTP-binding subunit (Saccharomyces cerevisiae); assay: Inhibition of polyhistidine tagged yeast prion protein Sup35 expressed in Escherichia coli BL21 (DE3) assessed as inhibition of amyloid polymerization at 30 uM in presence of 5 mg/ml BSA by thioflavin T fluorescence assay relative to untreated control; method in brief: as §1
Mus musculus [25] = organism: Mus musculus; assay: Inhibition of mouse prion protein (89-230) assessed as assessed as coating of prion protein with […] particles at 50 uM by transmission electron microscopy
Method in brief: (§4)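 Preformed fibres (recMoPrP at 50 μM compound, Sup35 at 100 μM compound) were mixed with compound, then examined by transmission electron microscopy for colloidal particles coating the fibres.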

Mus musculus [26] = organism: Mus musculus; assay: Inhibition of mouse prion protein (89-230) assessed as assessed as inhibition of fiber formation at 50 uM by transmission electron microscopy
Method in brief: (§5)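 Transmission electron microscopy of recMoPrP (50 μM compound) or Sup35 (100 μM compound) polymerized in the presence of compound, scored for fibre formation.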

[27] = Inhibition of Beta-lactamase at 25 uM by nitrocefin hydrolysis assay
[28] = Inhibition of Beta-lactamase at 25 uM in presence of 0.01% Triton X-100 by nitrocefin hydrolysis assay
[29] = Inhibition of Beta-lactamase at 35 uM by nitrocefin hydrolysis assay
[30] = Inhibition of Beta-lactamase at 35 uM in presence of 0.01% Triton X-100 by nitrocefin hydrolysis assay
[31] = biological target: T2, Eukaryotic peptide chain release factor GTP-binding subunit (Saccharomyces cerevisiae, UniProt P05453); assay: Inhibition of polyhistidine tagged yeast prion protein Sup35 expressed in Escherichia coli BL21 (DE3) assessed as inhibition of amyloid polymerization by thioflavin T fluorescence assay relative to untreated control; method in brief: as §1
T2 sequence (P05453 whole entry): T1 sequence (whole entry)

[32] = Inhibition of dynamic light scattering at 2 uM by thioflavin T fluorescence assay relative to untreated control; format: physicochemical
Method in brief: (§6)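 Sup35 polymerization followed by dynamic light scattering rather than ThT fluorescence, as a control for spectroscopic interference; percent inhibition of the DLS signal.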

[33] = Inhibition of dynamic light scattering at 20 uM by thioflavin T fluorescence assay relative to untreated control; format: physicochemical; method in brief: as §6
[34] = biological target: T1, Eukaryotic peptide chain release factor GTP-binding subunit (Saccharomyces cerevisiae); assay: Inhibition of polyhistidine tagged yeast prion protein Sup35 expressed in Escherichia coli BL21 (DE3) assessed as coating of prion protein with […] particles at 100 uM by transmission electron microscopy; method in brief: as §4
[35] = biological target: T1, Eukaryotic peptide chain release factor GTP-binding subunit (Saccharomyces cerevisiae); assay: Inhibition of polyhistidine tagged yeast prion protein Sup35 expressed in Escherichia coli BL21 (DE3) assessed as inhibition of fiber formation at 100 uM by transmission electron microscopy; method in brief: as §5

SMILES: Oc1ccc(/N=N/c2ccc(Br)cc2)cc1
- inhibition [1]: 36.4%
- inhibition [2]: 2.1%
- inhibition (Mus musculus [3]): 100%
- Activity (Saccharomyces cerevisiae): Toxic

SMILES: OC(Cn1cncn1)(Cn1cncn1)c1ccc(F)cc1F
- inhibition [4]: 0%
- inhibition [5]: 9%
- inhibition (Mus musculus [6]): 5.9%

SMILES: O=C1NC(=O)c2cc(Nc3ccccc3)c(Nc3ccccc3)cc21
- inhibition (Mus musculus [3]): 73.6%
- inhibition [7]: Active
- inhibition [8]: 97%
- inhibition [9]: 0.7%
- inhibition [4]: 87.1%
- inhibition [5]: 44.7%

SMILES: COC(=O)C1=C(C)NC(C)=C(C(=O)OCCN(C)Cc2ccccc2)C1c1cccc([N+](=O)[O-])c1 (stereo not given)
- inhibition [7]: Active
- inhibition [10]: 50%
- inhibition [11]: 55%
- inhibition [12]: 88%
- inhibition [4]: 61.5%
- inhibition [5]: 0%
- inhibition (Mus musculus [6]): 22.7%

SMILES: Clc1ccc(CSC(Cn2ccnc2)c2ccc(Cl)cc2Cl)cc1 (stereo not given)
- inhibition [4]: 75.5%
- inhibition [5]: 10.1%
- inhibition (Mus musculus [6]): 100%

SMILES: O=c1cc(-c2ccccc2)oc2cc(O)c(O)c(O)c12
- inhibition [7]: Active
- inhibition [13]: 51.8%
- inhibition [14]: 0%
- inhibition [4]: 95.4%
- inhibition [5]: 17.6%
- inhibition (Mus musculus [6]): 34.3%

SMILES: Clc1ccccc1C(c1ccccc1)(c1ccccc1)n1ccnc1 [CLOTRIMAZOLE]
- inhibition (INH) [15]: 98%
- inhibition (Mus musculus [3]): 21.5%
- inhibition [16]: 99%
- inhibition [17]: 95%
- inhibition [18]: 30%
- Activity (Saccharomyces cerevisiae): Toxic
- inhibition [11]: 79%
- inhibition [12]: 94%
- inhibition [4]: 62.7%
- inhibition [5]: 5.6%

SMILES: CCN(CC)CC(=O)Nc1c(C)cccc1C
- inhibition (Mus musculus [3]): 0%
- inhibition [7]: Active
- inhibition [4]: 1.1%
- inhibition [5]: 0%

SMILES: Nc1c(/N=N/c2ccc(-c3ccc(/N=N/c4cc(S(=O)(=O)O)c5ccccc5c4N)cc3)cc2)cc(S(=O)(=O)O)c2ccccc12
- inhibition [19]: 100%
- inhibition [20]: 100%
- inhibition [21]: 92%
- inhibition [22]: 20%
- inhibition (Mus musculus [6]): 100%

SMILES: CC(=O)c1c(O)c(C)c(O)c(Cc2c(O)c3c(c(C(=O)/C=C/c4ccccc4)c2O)OC(C)(C)C=C3)c1O
- inhibition [23]: 99.4%
- inhibition [24]: 40.5%
- inhibition (Mus musculus [3]): 71.1%
- inhibition (Mus musculus [25]): Active
- inhibition (Mus musculus [26]): Active
- inhibition [7]: Active

SMILES: Oc1c(I)cc(Cl)c2cccnc12
- inhibition [27]: 51.6%
- inhibition [28]: 6.4%
- inhibition [4]: 54.7%
- inhibition [5]: 0%
- inhibition (Mus musculus [6]): 0%

SMILES: Cc1cc(/N=N/c2ccc(-c3ccc(/N=N/c4cc(C)c(O)c(C(=O)O)c4)cc3)cc2)c(C(=O)O)cc1O
- inhibition [29]: 50%
- inhibition [30]: 0%

SMILES: O=C1C(I)=CC(=C(c2ccccc2C(=O)O)C2C=C(I)C(=O)C(I)=C2)C=C1I [TERAIODOPHENOLPHATHALIN]
- inhibition [23]: 99.3%
- IC50 [31]: 2.5 µM
- inhibition [24]: 6.8%
- inhibition (INH) [32]: 30%
- inhibition (INH) [33]: 99%
- inhibition [34]: Active
- inhibition [35]: Active
- inhibition [7]: Active
- inhibition (Mus musculus [6]): 0%
